Experiment [1] in a line: Antagonism of PLC stimulation elicited by 10(nM) 2-Me SADP in turkey RBC. It counts as functional, Meleagris gallopavo.
Experiment [2] deals with P2Y purinoceptor 1 (Meleagris gallopavo) (UniProt P49652). Briefly: P2Y purinoceptor 1 mediated PLC stimulation in turkey RBC, NE represents no effect. The essentials:
(§1)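 Compound alone added to [3H]inositol-labeled turkey erythrocyte ghosts (~175 μg protein) with 1 μM GTPγS in Hepes pH 7.0 medium, 5 min at 30 °C. Total [3H]inositol phosphates quantified by anion-exchange chromatography. EC50 from four-parameter logistic fit, 3–8 independent curves. Efficacy relative to a maximal 2-MeSADP concentration in the same experiment; NE = no effect at 100 μM.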

Experiment [3] concerns Meleagris gallopavo. Nature of the experiment: Antagonism of PLC stimulation elicited by 30(nM) 2-Me SADP in turkey RBC. More on the design: concentration or dose not given beside the values. The following applies: dose or concentration not given here. Type of experiment: functional. The essentials:
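Turkey erythrocytes labeled 18–24 h with 2-[3H]myo-inositol at 37 °C; ghost membranes with 1 μM GTPγS and test compound combined with 30 nM 2-MeSADP, 5 min at 30 °C, Hepes pH 7.0. [3H]inositol phosphates separated by anion exchange. IC50 for 50% inhibition of agonist response; at least three experiments, different membrane preparations, duplicate or triplicate assays.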

Experiment [4] relates to Meleagris gallopavo. Briefly: Tested in vitro for effective concentration required for stimulation of phospholipase C (PLC) against [3H]inositol labeled Turkey Erythrocyte P2Y purinoceptor 1. Type of experiment: functional. The essentials: as §1
In experiment [5] the target is P2Y purinoceptor 1 (Meleagris gallopavo) (UniProt P49652). Nature of the experiment: In vitro agonistic activity was determined for stimulation of PLC at Turkey erythrocyte P2Y purinoceptor 1. It counts as functional. A digest of the protocol: as §1

Active and inactive are the calls of the source. The calls are words filed in the database; no cut-off is given here.

P2Y purinoceptor 1 (Meleagris gallopavo), sequence (P49652 whole entry): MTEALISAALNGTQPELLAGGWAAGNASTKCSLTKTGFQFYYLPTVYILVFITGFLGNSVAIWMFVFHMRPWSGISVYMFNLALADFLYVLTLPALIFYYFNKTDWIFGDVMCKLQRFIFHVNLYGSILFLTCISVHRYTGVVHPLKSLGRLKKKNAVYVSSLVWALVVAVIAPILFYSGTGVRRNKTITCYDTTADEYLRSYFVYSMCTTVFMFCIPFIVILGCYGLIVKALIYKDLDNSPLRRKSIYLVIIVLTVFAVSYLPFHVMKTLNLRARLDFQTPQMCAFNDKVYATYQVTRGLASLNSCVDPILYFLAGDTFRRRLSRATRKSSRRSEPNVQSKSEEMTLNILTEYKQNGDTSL

In general, IC50 refers to the concentration at which inhibition is half-maximal. For orientation: inhibition means how much of the control response was suppressed. `CNc1nc(Cl)nc2c1ncn2CCC(COP(=O)(O)O)COP(=O)(O)O` yielded an IC50 in experiment [1] of 0.84 µM. Further, in experiment [2], the PLC stimulation result is “inactive”. In addition, in experiment [3], the inhibition was determined as 99%.

On to `CNc1ncnc2c1ncn2CCCC(COP(=O)(O)O)COP(=O)(O)O`, for which the IC50 in experiment [1] was greater than 30 µM. The PLC stimulation entry in experiment [2] is “inactive”. Moreover, the inhibition in experiment [3] amounted to 68%.

As for `CNc1nc(Cl)nc2c1ncn2[C@@H]1C[C@H](COP(=O)(O)O)[C@H](OP(=O)(O)O)C1`, the half-inhibitory concentration (IC50) in experiment [1] amounted to 0.206 µM. Moreover, in experiment [2], the PLC stimulation entry is “inactive”. This compound also had an inhibition in experiment [3] of 95%.

In turn, `CNc1ncnc2c1ncn2CCCCC(COP(=O)(O)O)COP(=O)(O)O` showed an IC50 in experiment [1] greater than 50 µM. In experiment [2], the PLC stimulation result is “inactive”. In experiment [3], this compound showed an inhibition of 65%.

Regarding `CNc1ncnc2c1ncn2[C@@H]1C[C@H](COP(=O)(O)O)[C@H](OP(=O)(O)O)C1`, in experiment [1], the half-maximal inhibitory concentration (IC50) turned out to be 0.331 µM. The PLC stimulation entry in experiment [2] was “inactive”. Besides, in experiment [3], the inhibition was found to be 99%.

`CNc1nc(Cl)nc2c1ncn2CC(=O)N(CCOP(=O)(O)O)CCOP(=O)(O)O` gave an IC50 in experiment [1] of 14 µM. Moreover, the PLC stimulation entry in experiment [2] is “inactive”. The compound further had an inhibition in experiment [3] of 89%.

In general, EC50 refers to the midpoint of the concentration-response curve. `Nc1ncnc2c1ncn2[C@H]1C[C@H](OP(=O)(O)O)[C@@H](COP(=O)(O)O)O1` gave an EC50 in experiment [4] of 6.29 µM. In experiment [1], the midpoint of inhibition, the IC50, lay at 5.76 µM. In experiment [3], this compound registered an inhibition of 87%.

Turning to `CNc1ncnc2c1ncn2C/C=C\CC(COP(=O)(O)O)COP(=O)(O)O` (stereo in doubt; 16) [listing 1 of 2 here], in experiment [2], the PLC stimulation entry is “inactive”. The inhibition in experiment [3] was 54%.

For `CNc1nc(Cl)nc2c1ncn2CC(=O)Nc1cc(CP(=O)(O)O)cc(CP(=O)(O)O)c1`, the IC50 in experiment [1] was determined as 15.5 µM. In addition, in experiment [2], the PLC stimulation entry was “inactive”. For the same compound, in experiment [3], the inhibition turned out to be 94%.

In turn, `CNc1ncnc2c1ncn2C/C=C\CC(COP(=O)(O)O)COP(=O)(O)O` (stereo in doubt; 16) [listing 2 of 2 here] registered an IC50 in experiment [1] of 100 µM.

Compound `Nc1nc(Cl)nc2c1ncn2CCC(COP(=O)(O)O)COP(=O)(O)O` registered a 50% inhibitory concentration (IC50) in experiment [1] of 7.57 µM. Also, the PLC stimulation entry in experiment [2] was “inactive”. Further, the inhibition in experiment [3] is 94%.

Regarding `CNc1ncnc2c1ncn2CCC(COP(=O)(O)O)COP(=O)(O)O`, the IC50 in experiment [1] worked out at 1.6 µM. In addition, the PLC stimulation result in experiment [2] is “inactive”. The compound further showed an inhibition in experiment [3] of 100%.

With `CNc1ncnc2c1ncn2C/C=C\CC(COP(=O)(O)O)COP(=O)(O)O` (stereo in doubt; 15) [listing 1 of 2 here], in experiment [2], the PLC stimulation entry was “inactive”. The compound further gave an inhibition in experiment [3] of 77%.

As for `CNc1nc(Cl)nc2c1ncn2[C@H]1C[C@H](OP(=O)(O)O)[C@@H](COP(=O)(O)O)O1`, the IC50 in experiment [1] was 0.206 µM. For the same compound, the PLC stimulation result in experiment [2] is “inactive”. In experiment [3], this compound returned an inhibition of 95%.

Regarding `Nc1ncnc2c1ncn2CCC(COP(=O)(O)O)COP(=O)(O)O`, the IC50 in experiment [1] was greater than 50 µM. In addition, in experiment [2], the PLC stimulation entry is “inactive”. Also, in experiment [3], the inhibition turned out to be 63%.

With `CNc1ncnc2c1ncn2C/C=C\CC(COP(=O)(O)O)COP(=O)(O)O` (stereo in doubt; 15) [listing 2 of 2 here], in experiment [1], the IC50 is greater than 50 µM.

Turning to `CNc1ncnc2c1ncn2CCCCCC(COP(=O)(O)O)COP(=O)(O)O`, the concentration for half-maximal inhibition (IC50) in experiment [1] was determined as 100 µM. In experiment [2], the PLC stimulation entry is “inactive”. In experiment [3], the inhibition stood at 56%.

As for `CNc1ncnc2c1ncn2[C@H]1C[C@H](OP(=O)(O)O)[C@@H](COP(=O)(O)O)O1`, in experiment [2], the PLC stimulation result is “inactive”.

`Nc1ncnc2c1ncn2[C@@H]1C[C@H](COP(=O)(O)O)[C@H](OP(=O)(O)O)C1` had an EC50 in experiment [4] of 7.21 µM. This compound also had an Increase in experiment [5] of 27%. In experiment [1], this compound returned a 50% inhibitory concentration (IC50) of 2.53 µM. The same compound displayed an inhibition in experiment [3] of 73%.

(Values after ChEMBL document CHEMBL1133709, “Acyclic analogues of deoxyadenosine 3',5'-bisphosphates as P2Y(1) receptor antagonists” (J Med Chem, 2000).)
